The source of these data is paper PMC6571060 (Cancer research, 2019).

The subject of data set [1] is wt-KRas H1975 NSCLC xenograft. The data set can be described thus: Antitumor activity, H1975 xenograft. It is filed as in vivo, NOD-SCID mice. To be noted: 200 mg/kg ip daily for 21 days. A digest of the protocol:
(§1)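 About 10⁷ log-phase NSCLC cells in 0.2 mL PBS were injected subcutaneously into the flank of female NOD-SCID mice, 10 per group. Daily 200 mg/kg ip dosing began at tumor volumes of 50–150 mm³, for 20 days (A549, H441) or 21 days (H1975). Caliper volumes were taken twice weekly and body weight weekly. P values were computed at end of dosing.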

The subject of data set [2] is p-Egfr, activated RalB and Rho in A549 NSCLC tumor xenografts. As to the kind of experiment: Western blot / GTP activation of downstream signaling in A549 tumor xenografts. It is filed as in vivo, mice. To be noted: 200 mg/kg ip. In short, it runs like this: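 A549 xenograft tumors were sampled at 4 and 24 hr after a single 200 mg/kg ip dose, and 4 hr after the last dose of 6 days' daily dosing, 4 mice per time point. Blots probed phospho-Egfr Tyr1068 and other signaling proteins. RalA/B, Rho and total Ras GTP were measured by activation kits.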

The test system of the next data set is wt-KRas NSCLC cell lines. As to the kind of experiment: 2D growth on plastic of NSCLC cell line panel. To be noted: 72 hr. It is filed as cell-based.
The subject of the next data set is wt-KRas NSCLC cells. As to the kind of experiment: 3D growth inhibition. It is filed as cell-based. A digest of the protocol:
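NSCLC lines were tested for mycoplasma and authenticated before study and every 2 months in culture. Anchorage-independent growth was measured in soft agarose using a modified 96-well method, with test compound present. IC50 values were derived for 3D growth inhibition.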

For data set [3], the system named is mut-KRas(G12S) A549 xenograft. The data set can be described thus: Antitumor activity, A549 xenograft. It is filed as in vivo, NOD-SCID mice. To be noted: 200 mg/kg ip daily for up to 20 days. In short, it runs like this:
as §1

A further data set deals with mut-KRas cells. The data set can be described thus: Cell proliferation in a small group of mut-KRas cells. It is filed as cell-based. In short, it runs like this: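 Cells were exposed to test compound for 72 hr. Growth was then read by XTT cell viability assay.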
Data set [4] deals with T1, PH domain of Cnk1 (Homo sapiens, UniProt Q969H4).
T1 sequence (Q969H4 403-502 limits assumed): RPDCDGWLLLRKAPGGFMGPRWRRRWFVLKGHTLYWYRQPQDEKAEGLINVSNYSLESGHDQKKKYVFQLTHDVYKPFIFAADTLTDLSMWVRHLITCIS
As to the kind of experiment: SPR displacement of PtdIns. It is filed as binding. To be noted: 50 μM. A digest of the protocol: (§2)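 The Cnk1 PH domain was expressed with an N-terminal glutathione S-transferase fusion and captured on a CM5 chip with a Gst capture kit. Compound binding or PtdIns(3,4,5)P₃ displacement was run by SPR on a Biacore T200.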

The next data set concerns RalB and Rho activation. As to the kind of experiment: Western blot / GTP activation of downstream K-Ras signaling in mut-KRAS cells. It is filed as cell-based. To be noted: panel of mut-KRAS cells, 24 hr. A digest of the protocol: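 Mut-KRas NSCLC cells were exposed 24 hr to 25 μM test compound; A549 received a concentration range. Western blots used rabbit monoclonal phospho- and total-protein antibodies. RalA, RalB, Rho and Ras GTP levels were measured with activation kits per manufacturer instructions.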

In the next data set the test system is Cell migration. As to the kind of experiment: Cell migration. It is filed as cell-based.
Data set [5] in a line: Mouse body weight during treatment. It is filed as in vivo, NOD-SCID mice. To be noted: PHT-7.3 treatment, 200 mg/kg ip daily. A digest of the protocol:
as §1

Data set [6] concerns the target T1, PH domain of Cnk1. As to the kind of experiment: SPR binding to the Gst-tagged PH domain of Cnk1. To be noted: read-out: Cnk1 binding Kd, SPR spectroscopy. In short, it runs like this: as §2
A further data set deals with mut-KRas NSCLC cells. As to the kind of experiment: 3D growth inhibition. It is filed as cell-based. To be noted: read-out: Growth inhibition IC50 mut-Ras; mean IC50, 3D growth; H2122, Calu1, H2009, H441, H358, H1573, H23, H1373, A549, H1944, H647.
The test system of data set [7] is mut-KRasG12V H441 xenograft. The data set can be described thus: Antitumor activity, H441 xenograft. It is filed as in vivo, NOD-SCID mice. To be noted: 200 mg/kg ip daily for up to 20 days. In short, it runs like this:
as §1

The nature of data set [8]: Pharmacokinetics in mice after intraperitoneal administration. It is filed as in vivo. To be noted: 10 mg/kg.
In data set [9] the test system is PH domains of Pdpk1, Btk, Akt1, and Plekha7. The data set can be described thus: SPR binding selectivity against other PH domains.
The target in data set [10] is T2, Cnk1 and mut-KRas co-localization in HEK293 cells (Homo sapiens, UniProt Q969H4).
T2 sequence (Q969H4 1-720): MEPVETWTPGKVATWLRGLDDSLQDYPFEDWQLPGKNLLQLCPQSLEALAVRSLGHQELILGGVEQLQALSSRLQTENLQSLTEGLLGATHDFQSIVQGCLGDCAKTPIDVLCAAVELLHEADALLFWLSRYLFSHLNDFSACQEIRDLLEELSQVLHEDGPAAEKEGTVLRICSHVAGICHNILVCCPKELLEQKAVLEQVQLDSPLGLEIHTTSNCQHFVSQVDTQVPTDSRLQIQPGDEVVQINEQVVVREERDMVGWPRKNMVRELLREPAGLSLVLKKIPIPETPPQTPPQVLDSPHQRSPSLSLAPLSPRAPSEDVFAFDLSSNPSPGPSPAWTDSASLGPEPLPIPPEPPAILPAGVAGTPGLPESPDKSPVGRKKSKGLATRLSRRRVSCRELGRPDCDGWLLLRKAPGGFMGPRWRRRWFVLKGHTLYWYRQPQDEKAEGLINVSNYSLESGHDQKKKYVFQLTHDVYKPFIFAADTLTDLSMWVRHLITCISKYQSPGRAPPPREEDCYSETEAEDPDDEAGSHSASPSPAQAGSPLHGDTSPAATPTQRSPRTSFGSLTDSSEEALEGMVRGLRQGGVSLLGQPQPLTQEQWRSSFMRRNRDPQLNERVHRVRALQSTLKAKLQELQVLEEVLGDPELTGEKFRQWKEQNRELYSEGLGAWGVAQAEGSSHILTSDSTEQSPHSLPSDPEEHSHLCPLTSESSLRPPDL
As to the kind of experiment: Confocal microscopy / FLIM of Cnk1-GFP and mut. It is filed as cell-based. In short, it runs like this: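 HEK293 cells co-expressed Cnk1-GFP and mut(G12D)-KRas-RFP and were incubated 1 hr with 50 μM test compound. Confocal laser scanning microscopy assessed membrane co-localization. FLIM average fluorescence lifetime was taken from co-localization images, with lifetime shortening from FRET indicating direct Cnk1–KRas interaction.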

“Also recorded” adds a separate entry of the source.

With `Cc1ccc(-c2csc(Cn3nc(CC4OCCCO4)c4ccccc4c3=O)n2)cc1` [PHT-7.3], the “Antitumor activity, H1975 xenograft” value in [1] was “not in the wt-KRas H1975 NSCLC xenograft”. In addition, in [2], the “Activated RalB and Rho signaling in tumor xenografts” value was “down-regulation of activated RalB and Rho signaling”; the “p-Egfr level in tumor xenografts” value is listed as “increased levels of p-Egfr”. Besides, the “2D growth of wt-KRas NSCLC cell lines” value with wt-KRas NSCLC cell lines was “not inhibited except for two lines H1437 and H2023”. In addition, in the data set on wt-KRas NSCLC cells (read-out: Growth inhibition IC50 wt-KRas, mean IC50, 3D growth, H266, H1299, H1975, H3255, H1437, H2023), the IC50 was found to be 69 µM. Moreover, in the data set on wt-KRas NSCLC cells (soft agarose, except H1437 and H2023), the “3D anchorage independent growth of wt-KRas cells” value is given as “still not inhibited”. Also, in data set [3], the “Antitumor activity, A549 xenograft” value is on record as “cytostatic antitumor activity”. The “Cell proliferation, small group of mut-KRas cells” value in the data set with mut-KRas cells is “inhibit cell proliferation”. In addition, the “Displacement of PtdIns(3,4,5)P3 binding to the PH domain of Cnk1” value on PH domain of Cnk1 [4] is “displaced; also recorded: displacement of PtdIns([3],[4],[5])P3 binding”. Also, the “RalB and Rho activation in mut-KRAS cells” value in the data set with RalB and Rho activation was “decreased RalB and Rho activation”. In the data set with Cell migration, the Cell migration entry was “inhibited”. Besides, in data set [5], the Body weight result was “no loss of body weight”. The Kd at PH domain of Cnk1 [6] was 4.7 µM. Besides, the IC50 in the data set on mut-KRas NSCLC cells is 19 µM. Further, the “Antitumor activity, H441 xenograft” value in data set [7] was “cytostatic antitumor activity”. In data set [8], the “Pharmacokinetics Cl” value was determined as 133 mL·min/kg and the “Pharmacokinetics t½β” value turned out to be 4.33 h. For the same molecule, the “Binding to PH domain of Cnk1 compared to PH domains of Pdpk1, Btk, Akt1, and Plekha7” value in data set [9] is “selective binding”. Further, the “Binding of Cnk1 to mut-KRAS by FLIM lifetime” value in data set [10] (FLIM lifetime plots, compound-treated cells) is reported as “inhibited the binding of Cnk1 to mut-KRAS; also recorded: inhibited Cnk1 interaction with mut-KRAS”. Further, in data set [10] (confocal microscopy, HEK293 cells, 50 μM, 1 hr), the “Co-localization of Cnk1 and mut-KRas at the cell plasma membrane” value was “blocked the co-localization”.
